Results: ChEMBL document CHEMBL1153956, “Synthesis of protein tyrosine phosphatase 1B inhibitors: model validation and docking studies” (Bioorg Med Chem Lett, 2009)

Legend:
[1] = biological target: T1, Tyrosine-protein phosphatase non-receptor type 1 (Homo sapiens) (UniProt P18031); experiment: Inhibition of PTP1B at 100 uM
T1 sequence (whole entry): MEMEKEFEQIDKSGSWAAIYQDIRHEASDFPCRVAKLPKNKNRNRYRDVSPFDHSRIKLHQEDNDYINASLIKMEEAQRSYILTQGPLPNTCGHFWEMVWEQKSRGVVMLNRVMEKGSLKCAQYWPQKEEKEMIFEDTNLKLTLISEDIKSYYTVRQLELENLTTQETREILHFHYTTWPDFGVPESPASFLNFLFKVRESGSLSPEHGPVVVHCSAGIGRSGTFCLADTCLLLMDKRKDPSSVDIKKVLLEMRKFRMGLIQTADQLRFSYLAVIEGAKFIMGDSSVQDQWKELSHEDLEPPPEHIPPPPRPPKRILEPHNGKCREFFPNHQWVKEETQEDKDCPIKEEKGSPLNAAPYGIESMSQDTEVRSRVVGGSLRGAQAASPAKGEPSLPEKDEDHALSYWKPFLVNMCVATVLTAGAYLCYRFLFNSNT
Procedure, shortened: (§1)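 PTP1B was pre-incubated with test compound for 10 min in the reaction system, at graded doses for IC50 or at a single fixed concentration for percent inhibition. Residual activity was measured by the Goldstein method with 10 mM PNPP in 50 mM HEPES pH 7.0 containing 1 mM EDTA and DTT. Peroxovanadate served as control. The reaction was stopped with 0.1 N NaOH and read at 410 nm. p-Nitrophenolate was quantified using ε = 1.78 × 10⁴ M⁻¹ cm⁻¹.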

Rattus norvegicus [2] = experiment: Antidiabetic activity in streptozotocin-induced diabetic Sprague-Dawley rat model assessed as reduction in blood glucose level at 100 mg/kg; format: functional; parameters: scale not given: the % may be the effect or the level left
Procedure, shortened: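 Streptozotocin-induced diabetic rats received compound, vehicle or metformin as reference standard. Blood glucose was monitored before dosing and up to 24 h after administration. Activity is expressed as percent sugar-lowering effect.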

Rattus norvegicus [3] = experiment: Antidiabetic activity in sucrose loaded Sprague-Dawley rat model assessed as reduction in blood glucose level at 100 mg/kg; format: functional; parameters: scale not given: the % may be the effect or the level left
[4] = biological target: T2, Tyrosine-protein phosphatase non-receptor type 1 (Homo sapiens, UniProt P18031); experiment: Inhibition of PTP1B; procedure, shortened: as §1
T2 sequence (P18031 whole entry): T1 sequence (whole entry)

| inhibition [1] | IC50 [4] | Structure (SMILES) | Activity (Rattus norvegicus [2]) | Activity (Rattus norvegicus [3]) |
| --- | --- | --- | --- | --- |
| 68.2% | 71 µM | COc1ccc(CCNC(=O)COc2ccccc2)cc1 | 20.6% | 24.6% |
| 76.9% | 69 µM | COc1ccc(CCNC(=O)Cc2cccc3ccccc23)cc1 | 24.1% | 25.1% |
| – | – | CN(C)C(=N)NC(=N)N [METFORMIN] | 23.9% | 27.2% |
| 62.5% | 87 µM | COc1ccc(CCNC(=O)Cc2ccccc2[N+](=O)[O-])cc1 | 17.5% | 19.8% |
